Screens (PubChem)
Shown are actives, neighbours in structure and some others; about 4% of the full set was active somewhere.
SENP1 FRET inh = human SENP1 catalytic domain inhibitors, primary screen, biochemical, FRET, uHTS | Sentrin-specific protease 1 (Homo sapiens), Q9P0U3 | recombinant SENP1 catalytic domain, CyPet-SUMO1-YPet FRET cleavage | inhibition, % at 10 µM | 0.21% of 360,000 active | AID 624204, 2012;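 active means inhibition at least 30% at 10 µM, raw YFP signal under a set limit, fluorescence ratio 0.5 to 1.5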
Target sequence (Q9P0U3 419-644 limits assumed): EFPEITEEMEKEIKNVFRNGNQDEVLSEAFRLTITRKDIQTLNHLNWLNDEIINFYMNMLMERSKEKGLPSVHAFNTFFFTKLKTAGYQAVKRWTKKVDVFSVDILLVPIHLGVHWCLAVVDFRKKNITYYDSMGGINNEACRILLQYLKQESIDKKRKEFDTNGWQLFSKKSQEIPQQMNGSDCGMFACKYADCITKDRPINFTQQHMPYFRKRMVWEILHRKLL
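Test system: hSENP1 catalytic domain, recombinant; Amount: 20 pM final SENP1 enzyme; Medium: Tris pH 8 buffer plus EDTA, NaCl, BME, BSA, NP40, catalase; Schedule: 50 min enzyme reaction, room temperature, light-protected; Technique: FRET fluorescence in CFP and YFP emission channels; Controls: no-enzyme wells low, DMSO-plus-enzyme wells high control.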
FAS-TE inh = FAS thioesterase domain inhibitors, primary screen, biochemical, fluorescence intensity, uHTS; Fatty acid synthase (Homo sapiens), P49327; recombinant FAS-TE, OMFH fluorogenic substrate, fluorescence endpoint; inhibition, % at 15 µM; 0.67% of 360,000 active; AID 602261, 2012;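 active means compounds whose normalised, plate-corrected inhibition of enzyme fluorescence in the single-dose primary screen is 50% or more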
iPSC survival up = enhancers of single-cell hiPSC survival, primary screen, ATPlite luminescence. survival enhancement, % at 20 µM. 0.044% of 360,000 active. 100% = ROCK inhibitor wells, 0% = DMSO; in the data active means survival enhancement above about 18%;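 further: cells exposed to compounds for 16 hours before the ATP read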
GRIN3A LBD mod = binders of NR3A ligand-binding domain, primary screen, biophysical, differential scanning fluorimetry, uHTS; AID 1259313, 2017; Glutamate receptor ionotropic, NMDA 3A (GRIN3A) ligand-binding domain; Tm shift relative to glycine control, % at 25 µM; 2.5% of 340,000 active; NR3A LBD differential scanning fluorimetry, Tm shift; 0% = protein alone, 100% = glycine-bound protein;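 active means melting temperature shift of at least 10% of the positive control shift, at one fixed dose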
Arr AP2 block = inhibitors of beta-arrestin/AP2 binding, primary screen, biochemical, GPCR trafficking, flow cytometry; beta-arrestin 1 C-terminal peptide binding to AP2 beta2-adaptin appendage (human); FITC-arrestin peptide / GST-AP2 beads; AP2 beta2 appendage carries R879A mutation; inhibition, % at 10 µM; 0.31% of 340,000 active; AID 504490, 2011;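 active means inhibition above a set limit, near 3 SD of compounds lacking own fluorescence, cut at about 54% in these data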
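Material – GST-tagged AP2 beta2-adaptin appendage (R879A) on 4 µm glutathione beads · Probe or stimulus – fluorescein-tagged arrestin peptide at 50 nM final · Timing – 12 min plus 1 h, RT · Detection – bead flow cytometry, FITC channel · Read-out basis – inhibition as reduced fluorescein signal on beads, percent · Medium – PBS plus Tween 20 (0.05%) and BSA (0.1%)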
H9c2 protect = cardioprotection against H2O2-induced cell death, primary screen, uHTS, H9c2 cells, ATPLite luminescence; H9c2 cardiomyocytes, H2O2 injury protection, 2 h; protection from H2O2 cell death, % at 20 µM; 0.63% of 360,000 active;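 active means compounds giving at least 50% protection of heart cells from peroxide-induced death in the single-dose screen, raw or plate-pattern-corrected value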
A number is an active result; n = inactive; x = no result given.

SMILES | SENP1 FRET inh | FAS-TE inh | iPSC survival up | GRIN3A LBD mod | Arr AP2 block | H9c2 protect
CN(C)S(=O)(=O)c1cc(NC(=O)COC(=O)Cc2ccc(Br)cc2)ccc1Cl | n | n | n | 15 | n | n
COc1ccc(NC(=O)c2cccc3c(-c4ccc(O)c(OC)c4)coc23)cc1 | n | n | n | x | x | n
O=C(Cn1nc(C(=O)O)c2ccccc2c1=O)c1c[nH]c2ccccc12 | n | n | n | n | n | 57
COc1cc(NC(=O)COC(=O)Cc2ccc(-c3ccccc3)cc2)cc(OC)c1 | n | n | n | 36 | n | n
CN(C)c1ccc(N/C=C/C(=O)c2ccco2)cc1 | 71 | n | n | n | n | n
O=C(CSc1nc2ncc(Cl)cc2[nH]1)c1c[nH]c2ccccc12 | n | n | n | n | n | n
Cc1cc(Br)cn2c(CC(C)(C)C)c(C3CCCCC3)nc12 | n | n | n | x | x | n
CCOC(=O)C1(C)CCN1C(=O)c1cccs1 (configuration not stated) | n | n | n | x | x | n
CCNC(=O)C1(C)CCN(Cc2ccc(C#N)cc2)C1 (configuration not stated) | n | n | n | x | x | n
COc1ccc(NC(=O)c2cc(-c3sc(NC(=O)c4ccccc4)nc3C)n(CCO)n2)cc1 | n | x | x | x | x | x
Cc1ccc(-c2nnc(Nc3ccc(C(=O)N(C)C)cc3)c3ccccc23)cc1S(=O)(=O)NCC1CCCO1 (configuration not stated) | n | n | n | n | n | n
CCOC(=O)Cc1ccc(Nc2nc3cc(-c4sccc4C)sc3c(=O)n2C)cc1 | n | n | n | x | x | n
C#CCOCCOCCOCCNc1nc(N2CCN(C(=O)CCCCCCCCCCNC(=O)Cn3cc(CCCCCN)nn3)CC2)nc(N2CCN(C(=O)CCCCCCCCCCNC(=O)Cn3cc(C[C@@H](C)O)nn3)CC2)n1 | n | n | n | 30 | n | n
CCCCC/C=N/NC(=O)c1[nH]c2ccc([N+](=O)[O-])cc2c1C | n | n | n | n | n | n
O=C(c1ccc(S(=O)(=O)c2ccccc2Cl)c([N+](=O)[O-])c1)N1CCCCCC1 | n | n | n | 12 | n | n
COc1ccc(OC)c(CN2C(=O)CCC2(C)c2nnnn2-c2c(C)cccc2C)c1 (configuration not stated) | n | n | n | x | x | x
Cc1ccc(-c2csc(NC(=O)CSc3nc4ccccc4[nH]3)n2)cc1 | n | n | n | 20 | n | n
O=C(/C=C\Nc1ccc2c(c1)OCO2)c1ccccn1 | n | n | n | 35 | n | n
CC(C)(C)NC(=O)C[C@H]1C[C@H](C(=O)N2CCOCC2)[C@@]2(CCC3CCCC3)c3[nH]c4cc(-c5ccco5)ccc4c3CCN2C1=O | n | 58 | n | n | n | n
COc1ccc2c(c1)CCO[C@]21O[C@H](CCO)C[C@H](O)[C@H]1O | n | n | n | x | x | n
CCOc1ccc(Br)cc1S(=O)(=O)Nc1ccc(NC(=O)c2ccccc2C)cc1 | n | n | n | n | n | n
COc1ccccc1NS(=O)(=O)c1cc([N+](=O)[O-])ccc1N/N=C/c1c(C)[nH]c2ccccc12 | n | n | n | 29 | n | n
Cn1c(O)c(N=Nc2nc(-c3ccccc3)cs2)c2ccccc21 | 46 | n | n | n | n | 62
COc1ccc(-c2csc(C(C)(O)c3cccnc3)n2)cc1 (configuration not stated) | n | n | n | x | x | n
Cc1cc(C)n(CCC(=O)N/N=C/c2ccc(O)cc2O)n1 | n | n | n | n | n | 55
SMILES | SENP1 FRET inh | FAS-TE inh | iPSC survival up | GRIN3A LBD mod | Arr AP2 block | H9c2 protect
CC(=O)Nc1ccc(/C=N/NC(=O)CCN2CCN(c3ccccc3)CC2)cc1 | n | n | n | 33 | n | n
O=C(/C=C\Nc1ccc2c(c1)OCO2)c1cccs1 | n | n | n | n | n | n
CCN1C(=O)CC2CCCC1C2 (configuration not stated) | n | n | n | 11.2 | n | n
O=C(NCCN1CCN(c2ccccc2F)CC1)c1cccn2c(=O)c3ccccc3nc12 | n | n | n | n | n | 71
O=c1c(-c2ccccc2)cocc1-c1ccccc1 | n | n | n | x | x | n
OC[C@@H]1CN(Cc2ccccc2)C[C@H](n2cnc3c(NCc4ccncc4)ncnc32)O1 | n | n | n | x | x | n
O=C(Nc1ccccc1C(=O)O)c1cccc(NS(=O)(=O)c2ccc(Br)cc2)c1 | n | n | n | n | n | n
CCN1C(=O)/C(=C\c2nc3ccccc3c(=O)n2-c2ccccc2)c2ccccc21 | n | n | n | n | x | n
COc1ccc(C(=O)/C=C/Nc2ccc(S(=O)(=O)Nc3cccc(C(C)=O)c3)cc2)cc1 | n | n | n | 13.5 | n | n
COc1ccc([C@@]23Oc4cc(OC)cc(OC)c4[C@]2(O)[C@H](O)[C@H](C(=O)N(C)C)[C@H]3c2ccccc2)cc1 | n | n | n | n | n | n
O=C(O)c1ccc(CSc2nnc(-c3ccc(Cl)cc3)o2)cc1 | n | n | n | n | n | n
COc1ccccc1C(O)c1ncc(-c2ccccc2C)[nH]1 (configuration not stated) | n | n | n | x | x | n
O=C(O)c1ccc(Cl)cc1Nc1nc2cc(Cl)ccc2o1 | n | n | n | 13.5 | n | n
CC(c1nc2ccccc2n1Cc1ccccc1)n1c(-c2cnccn2)nc2ccccc21 (configuration not stated) | n | x | x | x | x | x
N#Cc1c(NC(=O)Cn2nc(C(F)(F)F)c3c2CCCC3)sc2c1CCC2 | n | n | n | n | n | n
CC1(C(=O)NCc2cccs2)CCN1CCc1ccccc1 (configuration not stated) | n | n | n | x | x | n
C=CCn1c(N)c(C(=O)Nc2cccc(C)c2)c2nc3ccccc3nc21 | n | n | n | 18 | n | n
Cc1ccc(F)c(S(=O)(=O)NC(=O)C2(C)CCN2C(=O)CC(c2ccccc2)c2ccccc2)c1 (configuration not stated) | n | n | n | x | x | n
NS(=O)(=O)c1ccc(NC(=O)Nc2cccc(Cl)c2)cc1 | n | n | n | 33 | n | n
COc1cc2oc3ccc(C#Cc4ccc(N)cc4)cc3c(=O)c2cc1OC | n | n | n | n | n | 56.8
Cc1ccsc1CCNC(=O)C1CCC(=O)N(CCc2cccc(F)c2)C1 (configuration not stated) | n | n | n | n | n | n
C=CCn1c(SCC(=O)Nc2ccc(F)cc2)nc2cc(C(=O)O)ccc2c1=O | n | n | n | 15 | n | n
O=C1N=c2ccccc2=C1c1sc(=S)n(-c2ccc(O)cc2)c1O | n | n | n | 29.0 | n | n
CC1(c2ccccc2)CC(C)(C)N2C(=O)C3(C(C#N)=C(N)Oc4cc(O)ccc43)c3cccc1c32 (configuration not stated) | n | 52.4 | n | n | n | n
